Experimental data taken from ChEMBL document CHEMBL1139141, “Structure-based design of benzylamino-acridine compounds as G-quadruplex DNA telomere targeting agents” (Bioorg Med Chem Lett, 2007).

What was measured:
Homo sapiens = species on record: Homo sapiens; assay: Effect on human G-quadruplex DNA stability by FRET assay
Outline: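 Oligonucleotide F21T (21-mer d[GGG(TTAGGG)3], donor–acceptor end-labelled) annealed at 400 nM in 50 mM KCl, 10 mM cacodylic acid pH 7.4 (92° 2 min, cooled over 4 h); 200 nM final with ligand 0.10–10.00 µM. Fluorescence read at 0.5° steps, 30–100° at 1°/min, excitation 450–495, detection 515–545 nm; ΔTm from melting, triplicate.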

[1] = target: Telomerase reverse transcriptase (Homo sapiens, UniProt O14746); assay: Inhibition of human telomerase by TRAP assay
Chain of Telomerase reverse transcriptase (O14746 whole entry): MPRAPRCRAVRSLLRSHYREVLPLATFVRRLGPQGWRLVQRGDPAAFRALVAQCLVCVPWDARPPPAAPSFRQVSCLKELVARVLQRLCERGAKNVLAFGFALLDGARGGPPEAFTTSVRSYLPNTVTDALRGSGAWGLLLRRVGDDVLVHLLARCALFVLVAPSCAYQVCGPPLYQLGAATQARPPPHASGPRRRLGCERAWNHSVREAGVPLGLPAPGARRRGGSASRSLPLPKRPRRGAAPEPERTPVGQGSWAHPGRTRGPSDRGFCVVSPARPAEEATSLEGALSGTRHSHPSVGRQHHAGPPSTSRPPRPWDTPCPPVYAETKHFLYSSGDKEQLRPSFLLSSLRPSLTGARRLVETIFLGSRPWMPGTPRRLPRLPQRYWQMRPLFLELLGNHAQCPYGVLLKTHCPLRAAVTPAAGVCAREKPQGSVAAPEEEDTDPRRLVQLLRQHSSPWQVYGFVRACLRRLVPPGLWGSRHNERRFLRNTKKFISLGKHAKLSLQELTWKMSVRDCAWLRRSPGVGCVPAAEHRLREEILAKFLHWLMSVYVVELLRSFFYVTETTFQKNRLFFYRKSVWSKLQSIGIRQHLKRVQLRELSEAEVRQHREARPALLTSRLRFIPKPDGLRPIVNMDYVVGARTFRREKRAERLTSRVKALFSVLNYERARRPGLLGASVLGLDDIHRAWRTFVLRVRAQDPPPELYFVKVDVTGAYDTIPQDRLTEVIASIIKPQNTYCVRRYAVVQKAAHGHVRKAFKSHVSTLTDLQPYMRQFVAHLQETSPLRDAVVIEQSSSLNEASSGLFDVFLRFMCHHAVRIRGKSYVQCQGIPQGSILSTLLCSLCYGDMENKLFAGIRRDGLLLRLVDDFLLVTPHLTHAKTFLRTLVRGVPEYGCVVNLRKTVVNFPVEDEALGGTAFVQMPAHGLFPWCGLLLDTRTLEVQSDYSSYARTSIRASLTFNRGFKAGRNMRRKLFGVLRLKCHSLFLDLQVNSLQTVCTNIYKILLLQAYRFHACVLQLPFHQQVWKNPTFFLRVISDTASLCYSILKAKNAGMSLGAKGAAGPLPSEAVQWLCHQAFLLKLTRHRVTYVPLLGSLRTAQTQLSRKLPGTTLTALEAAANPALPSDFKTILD
Outline: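 Modified TRAP using A2780 ovarian carcinoma cell extract (1 µg protein) in 20 mM Tris-HCl pH 8.3, 68 mM KCl, 1.5 mM MgCl2, 1 mM EGTA, 0.05% Tween 20, 125 µM dNTPs, TS primer; 10 min at 30° with or without drug, heat-inactivated, then ACX primer PCR, 33 cycles. SYBR Green-stained PAGE products quantified by fluorescence; telEC50, triplicate.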

DU-145 = assay: Growth inhibition of human DU145 cells by SRB assay; assay type: functional, cell-based
MCF7 = assay: Growth inhibition of human MCF7 cells by SRB assay; assay type: functional, cell-based
A549 = assay: Growth inhibition of human A549 cells by SRB assay; assay type: functional, cell-based

Structure (SMILES) | ΔTm (Homo sapiens) [°C] | EC50 [1] [µM] | IC50 (DU-145) [µM] | IC50 (MCF7) [µM] | IC50 (A549) [µM]
Cc1cccc(CNc2c3ccc(NC(=O)CCN4CCC(C)CC4)cc3nc3cc(NC(=O)CCN4CCC(C)CC4)ccc23)c1 | 24 | 0.39 | 0.63 | 0.58 | 0.57
O=C(CCN1CCCC1)Nc1ccc2c(NCc3cc(C(F)(F)F)cc(C(F)(F)F)c3)c3ccc(NC(=O)CCN4CCCC4)cc3nc2c1 | 27.5 | 0.86 | 2.61 | 1.07 | 6.3
CN(C)c1ccc(Nc2c3ccc(NC(=O)CCN4CCCCC4)cc3nc3cc(NC(=O)CCN4CCCCC4)ccc23)cc1 | 21 | 0.36 | 2.57 | 0.54 | 2
Cc1cccc(CNc2c3ccc(NC(=O)CCN4CCCC4)cc3nc3cc(NC(=O)CCN4CCCC4)ccc23)c1 | 29.5 | 1 | 10 | 3 | 1.19
O=C(CCN1CCCC1)Nc1ccc2c(NCc3ccc(F)c(F)c3)c3ccc(NC(=O)CCN4CCCC4)cc3nc2c1 | 29.5 | 0.03 | 9.75 | 2.26 | 2.11
COc1cc(CNc2c3ccc(NC(=O)CCN4CCCCC4)cc3nc3cc(NC(=O)CCN4CCCCC4)ccc23)cc(OC)c1 | 30 | 0.44 | 0.47 | 0.2 | 0.37
CN(C)c1ccc(Nc2c3ccc(NC(=O)CCN4CCCC4)cc3nc3cc(NC(=O)CCN4CCCC4)ccc23)cc1 | 28 | 0.12 | 2.3 | 2.53 | 2.42
O=C(CCN1CCCCC1)Nc1ccc2c(NCc3ccc(F)c(F)c3)c3ccc(NC(=O)CCN4CCCCC4)cc3nc2c1 | 26.5 | 0.88 | 2.25 | 0.52 | 1.2
Cc1cccc(CNc2c3ccc(NC(=O)CCN4CCCCC4)cc3nc3cc(NC(=O)CCN4CCCCC4)ccc23)c1 | 31 | 0.23 | 0.77 | 0.46 | 0.5
O=C(CCN1CCCC1)Nc1ccc2c(NCc3cc(F)cc(C(F)(F)F)c3)c3ccc(NC(=O)CCN4CCCC4)cc3nc2c1 | 30.5 | 0.24 | 2.53 | 1 | 2
COc1cc(CNc2c3ccc(NC(=O)CCN4CCCC4)cc3nc3cc(NC(=O)CCN4CCCC4)ccc23)cc(OC)c1 | 32.5 | 0.35 | 10.4 | 3.72 | 4.57
